The source made the active and inactive calls. No cut-off for these calls is given here.
Columns and labels:
[1] = target: T1, M-phase inducer phosphatase 1 (Homo sapiens, UniProt P30304); assay: Inhibition of human recombinant GST-tagged CDC25A expressed in bacterial expression system after 2 hrs
T1 sequence (P30304 whole entry): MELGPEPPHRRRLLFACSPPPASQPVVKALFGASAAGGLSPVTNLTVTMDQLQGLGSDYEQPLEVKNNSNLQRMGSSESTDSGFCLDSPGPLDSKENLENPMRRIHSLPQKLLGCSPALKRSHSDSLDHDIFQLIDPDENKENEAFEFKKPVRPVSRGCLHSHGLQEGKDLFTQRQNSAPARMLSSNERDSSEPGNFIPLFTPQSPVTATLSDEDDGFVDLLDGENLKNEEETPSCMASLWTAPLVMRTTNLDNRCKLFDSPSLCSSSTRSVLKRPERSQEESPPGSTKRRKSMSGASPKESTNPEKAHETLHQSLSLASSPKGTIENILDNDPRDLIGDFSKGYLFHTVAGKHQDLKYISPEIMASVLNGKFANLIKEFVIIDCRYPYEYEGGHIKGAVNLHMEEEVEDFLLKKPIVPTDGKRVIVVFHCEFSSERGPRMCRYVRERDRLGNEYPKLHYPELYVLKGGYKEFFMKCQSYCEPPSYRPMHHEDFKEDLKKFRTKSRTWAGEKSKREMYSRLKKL
Summary of the method: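 Each concentration tested in three independent microplates, three wells per plate. Median inhibitory concentration derived by generalized Poisson regression.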

[2] = target: T2, M-phase inducer phosphatase 3 (Homo sapiens, UniProt P30307); assay: Inhibition of human recombinant GST-tagged CDC25C expressed in bacterial expression system after 2 hrs
T2 sequence (P30307 whole entry): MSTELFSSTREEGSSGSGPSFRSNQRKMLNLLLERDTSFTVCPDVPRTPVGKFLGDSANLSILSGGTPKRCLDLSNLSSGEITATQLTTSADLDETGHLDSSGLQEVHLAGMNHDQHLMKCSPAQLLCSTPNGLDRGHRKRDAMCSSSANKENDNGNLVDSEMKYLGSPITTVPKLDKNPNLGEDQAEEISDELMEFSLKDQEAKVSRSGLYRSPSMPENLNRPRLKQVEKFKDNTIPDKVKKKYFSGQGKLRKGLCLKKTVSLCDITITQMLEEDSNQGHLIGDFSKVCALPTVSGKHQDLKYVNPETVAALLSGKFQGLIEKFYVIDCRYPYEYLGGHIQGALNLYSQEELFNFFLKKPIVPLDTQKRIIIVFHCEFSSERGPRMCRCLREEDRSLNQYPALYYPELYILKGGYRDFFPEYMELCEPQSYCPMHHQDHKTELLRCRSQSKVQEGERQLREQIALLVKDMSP
Summary of the method: (§1)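 Full-length GST-Cdc25C, bacterial IPTG expression, GSH-agarose purification. 1 µg enzyme per well. Single-point tests at 100 µM final (reference 10 µM) and IC50 values. Each concentration in three separate microplates, three wells each. IC50 by generalized Poisson regression.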

[3] = target: T3, M-phase inducer phosphatase 3 (Homo sapiens) (UniProt P30307); assay: Inhibition of human recombinant GST-tagged CDC25C expressed in bacterial expression system at 100 uM after 2 hrs; summary of the method: as §1
T3 sequence (whole entry): T2 sequence (P30307 whole entry)

[4] = target: T4, M-phase inducer phosphatase 2 (Homo sapiens) (UniProt P30305); assay: Inhibition of human recombinant GST-tagged CDC25B expressed in bacterial expression system at 100 uM after 2 hrs
T4 sequence (whole entry): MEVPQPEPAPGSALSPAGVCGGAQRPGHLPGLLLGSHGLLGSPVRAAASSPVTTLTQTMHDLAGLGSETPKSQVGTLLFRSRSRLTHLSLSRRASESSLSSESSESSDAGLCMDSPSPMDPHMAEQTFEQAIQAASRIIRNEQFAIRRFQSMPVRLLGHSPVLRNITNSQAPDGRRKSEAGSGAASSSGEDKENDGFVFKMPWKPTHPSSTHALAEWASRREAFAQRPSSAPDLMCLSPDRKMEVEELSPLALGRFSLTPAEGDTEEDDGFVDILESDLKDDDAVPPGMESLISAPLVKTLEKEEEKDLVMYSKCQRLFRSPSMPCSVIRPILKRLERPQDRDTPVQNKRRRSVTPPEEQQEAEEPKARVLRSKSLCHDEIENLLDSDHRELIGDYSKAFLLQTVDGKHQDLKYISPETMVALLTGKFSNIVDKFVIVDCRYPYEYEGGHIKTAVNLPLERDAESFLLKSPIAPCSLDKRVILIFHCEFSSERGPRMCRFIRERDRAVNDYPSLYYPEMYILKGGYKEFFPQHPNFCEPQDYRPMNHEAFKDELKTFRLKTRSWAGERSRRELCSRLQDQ
Summary of the method: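 Truncated GST-Cdc25B (active site only) expressed in bacteria by IPTG induction, purified on GSH-agarose. Tested at 100 µM final, reference at 10 µM. Percent inhibition, mean of three independent experiments with SD.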

[5] = target: T5, M-phase inducer phosphatase 1 (Homo sapiens) (UniProt P30304); assay: Inhibition of human recombinant GST-tagged CDC25A expressed in bacterial expression system at 100 uM after 2 hrs
T5 sequence (whole entry): T1 sequence (P30304 whole entry)
Summary of the method: (§2)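 GST-Cdc25A (full length), made in bacteria by IPTG induction and purified on GSH-agarose. Enzyme at 1 µg/well. Compounds tested at 100 µM final (reference at 10 µM). Reported as % inhibition, mean ± SD of three independent experiments.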

[6] = target: T5, M-phase inducer phosphatase 1 (Homo sapiens); assay: Inhibition of human recombinant GST-tagged CDC25A expressed in bacterial expression system; settings: TDE = time-dependent effect; summary of the method: as §2
[7] = target: T5, M-phase inducer phosphatase 1 (Homo sapiens); assay: Irreversible inhibition of human recombinant GST-tagged CDC25A expressed in bacterial expression system at 100 uM pretreated for up to 90 mins measured after 100 fold dilution
Summary of the method: (§3)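 Reversibility test. GST-Cdc25A was pre-incubated with compound at 100 µM (reference at 10 µM, DMSO control) for 0–90 min. The mixture was then diluted 100-fold to 1 µM (reference 0.1 µM). Activity was measured by adding OMFP to wells holding 900 ng enzyme. Representative of three independent experiments (M ± SD).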

[8] = target: T5, M-phase inducer phosphatase 1 (Homo sapiens); assay: Inhibition of human recombinant GST-tagged CDC25A expressed in bacterial expression system assessed as residual activity at 100 uM pretreated for 90 mins; summary of the method: as §3

IC50 [1] | IC50 [2] | inhibition [3] | inhibition [4] | inhibition [5] | inhibition [6] | Activity [7] | Activity [8] | Compound
70 µM | 47 µM | 64.8% | 21.3% | 66.4% | – | – | – | COc1ccc(C(=O)/C=C/c2cc(=O)oc3cc(OC)ccc23)cc1
– | – | – | – | 22% | – | – | – | Cc1c(-c2ccc(O)cc2)c(=O)oc2cc(O)ccc12
– | – | 26.2% | – | 39.8% | – | – | – | COc1ccc2c(CSCC(=O)c3ccc(OC)c(OC)c3)cc(=O)oc2c1
– | – | 21.2% | 16.1% | – | – | – | – | COc1ccc2c(CSCC(=O)c3ccccc3)cc(=O)oc2c1
– | – | 4.8% | – | – | – | – | – | COc1ccc(/C=C/C(=O)c2cc(=O)oc3cc(OC)ccc23)cc1
– | – | 15.6% | 8.5% | 27.5% | – | – | – | Cc1c(/C=C/c2ccc(O)cc2)c(=O)oc2cc(O)ccc12
28 µM | 26 µM | 94.2% | 23.2% | 94.3% | – | – | – | O=C(/C=C/c1cc(=O)oc2cc(O)ccc12)c1ccccc1
– | – | – | 9.1% | 7.4% | – | – | – | COc1ccc2c(C(=O)/C=C/c3ccc(OC)c(OC)c3)cc(=O)oc2c1
– | – | 48.4% | – | 45.3% | – | – | – | COc1ccc(/C=C/c2c(C)c3ccc(OC)cc3oc2=O)cc1
78 µM | 67 µM | 69% | 6.5% | 61.5% | – | – | – | COc1ccc2c(/C=C/C(=O)c3ccc(OC)c(OC)c3)cc(=O)oc2c1
62 µM | 72 µM | 43.7% | – | 68.7% | – | – | – | O=C(/C=C/c1cc(=O)oc2cc(O)ccc12)c1ccc(O)c(O)c1
– | – | 27.9% | – | 26.7% | – | – | – | COc1ccc(C(=O)CSCc2cc(=O)oc3cc(OC)ccc23)cc1
27 µM | 49 µM | 79.3% | 35% | 94.2% | tde | Active | 35% | COc1ccc2c(/C=C/C(=O)c3ccccc3)cc(=O)oc2c1
– | – | 31.3% | – | 45% | – | – | – | COc1ccc2c(C(=O)/C=C/c3ccccc3)cc(=O)oc2c1
– | – | 17.9% | – | 20.5% | – | – | – | COc1ccc(-c2c(C)c3ccc(OC)cc3oc2=O)cc1
96 µM | > 150 µM | 23.9% | 9.2% | 55% | – | – | – | O=C(/C=C/c1cc(=O)oc2cc(O)ccc12)c1ccc(O)cc1

Source: ChEMBL document CHEMBL1255540, “Synthesis and biological evaluation of novel coumarin-based inhibitors of Cdc25 phosphatases” (Bioorg Med Chem Lett, 2010)
